According to ChEMBL document CHEMBL1140286, “Synthesis, in vitro characterization, and radiolabeling of N,N-dimethyl-2-(2'-amino-4'-substituted-phenylthio)benzylamines: potential candidates as selective serotonin transporter radioligands” (J Med Chem, 2005):

How the values were obtained:
Format in all cases: cell-based
[1] = target: Sodium-dependent dopamine transporter (Homo sapiens, UniProt Q01959); assay: In vitro inhibition of [3H]WIN-35428 binding to human dopamine transporter expressed in canine kidney cells
Outline: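 Membranes from MDCK cells stably expressing hDAT, grown to confluency in DMEM with 10% FBS and Geneticin, harvested in PBS/0.53 mM EDTA, homogenized, pelleted at 43 000g. Membranes (30-70 µg protein) incubated 1 h at room temperature in 42 mM sodium phosphate, 320 mM sucrose, pH 7.4, with 2.0 nM [3H]WIN 35,428; competitor 10^-13 to 10^-5 M, 12 concentrations, triplicate; GF/B filtration; Ki.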

[2] = target: Sodium-dependent noradrenaline transporter (Homo sapiens, UniProt P23975); assay: In vitro inhibition of [3H]nisoxetine binding to norepinephrine transporter expressed in human kidney cells
Outline: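 HEK-293 membranes stably expressing hNET (30-70 µg protein) incubated 4 h at 4 °C with [3H]nisoxetine in 53 mM Tris, 320 mM NaCl, 5.3 mM KCl, pH 7.4. Competitor dissolved in 1:1 ethanol/5 mM HCl, 12 concentrations from 10^-13 to 10^-5 M, triplicate. Cold-buffer termination, vacuum filtration on GF/B; Ki calculated from competition curves.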

[3] = target: Sodium-dependent serotonin transporter (Homo sapiens, UniProt P31645); assay: In vitro inhibition of [3H]citalopram binding to human serotonin transporter expressed in human HEK293 cells
Outline: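 Membranes from HEK-293 cells stably expressing hSERT, grown in DMEM with 10% FBS and Geneticin. 30-70 µg membrane protein incubated 2 h at room temperature with [3H]citalopram in 53 mM Tris, 126 mM NaCl, 5.3 mM KCl, pH 7.9. Competitor at 12 concentrations, 10^-13 to 10^-5 M, in triplicate. Filtration through PEI-soaked GF/B filters; Ki from competition curves, at least two separate assays.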

Chain of Sodium-dependent noradrenaline transporter (P23975 whole entry): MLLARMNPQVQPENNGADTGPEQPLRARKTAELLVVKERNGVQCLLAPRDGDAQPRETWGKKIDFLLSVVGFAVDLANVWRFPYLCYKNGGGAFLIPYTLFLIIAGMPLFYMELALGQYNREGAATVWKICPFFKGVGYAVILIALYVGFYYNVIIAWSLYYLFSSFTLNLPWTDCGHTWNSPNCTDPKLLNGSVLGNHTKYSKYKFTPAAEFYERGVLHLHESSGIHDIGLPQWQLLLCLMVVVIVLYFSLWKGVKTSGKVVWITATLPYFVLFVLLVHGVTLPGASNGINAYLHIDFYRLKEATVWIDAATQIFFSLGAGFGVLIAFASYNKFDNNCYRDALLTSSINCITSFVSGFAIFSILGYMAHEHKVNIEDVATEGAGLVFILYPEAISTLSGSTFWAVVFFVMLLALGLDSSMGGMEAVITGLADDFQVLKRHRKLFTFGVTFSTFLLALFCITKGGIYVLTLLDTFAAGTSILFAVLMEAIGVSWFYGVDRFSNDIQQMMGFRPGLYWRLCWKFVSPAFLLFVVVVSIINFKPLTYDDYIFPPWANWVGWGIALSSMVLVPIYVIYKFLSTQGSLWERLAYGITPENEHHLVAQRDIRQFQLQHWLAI
Chain of Sodium-dependent serotonin transporter (P31645 whole entry): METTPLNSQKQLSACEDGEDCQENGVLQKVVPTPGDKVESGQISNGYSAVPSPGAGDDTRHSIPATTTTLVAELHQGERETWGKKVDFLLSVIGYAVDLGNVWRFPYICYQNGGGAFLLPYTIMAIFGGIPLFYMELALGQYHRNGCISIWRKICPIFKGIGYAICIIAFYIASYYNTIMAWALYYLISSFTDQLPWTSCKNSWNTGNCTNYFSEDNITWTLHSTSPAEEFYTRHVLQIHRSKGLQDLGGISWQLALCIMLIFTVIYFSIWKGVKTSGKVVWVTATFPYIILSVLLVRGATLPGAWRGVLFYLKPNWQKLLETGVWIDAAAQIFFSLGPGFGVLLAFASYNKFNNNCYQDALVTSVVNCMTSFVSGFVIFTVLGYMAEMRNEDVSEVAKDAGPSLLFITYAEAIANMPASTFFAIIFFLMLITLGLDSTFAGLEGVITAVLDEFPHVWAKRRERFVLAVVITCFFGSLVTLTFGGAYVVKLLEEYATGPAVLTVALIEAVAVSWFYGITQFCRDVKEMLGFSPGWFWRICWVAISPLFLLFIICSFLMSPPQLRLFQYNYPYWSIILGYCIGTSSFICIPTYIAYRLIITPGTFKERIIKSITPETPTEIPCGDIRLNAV
Chain of Sodium-dependent dopamine transporter (Q01959 whole entry): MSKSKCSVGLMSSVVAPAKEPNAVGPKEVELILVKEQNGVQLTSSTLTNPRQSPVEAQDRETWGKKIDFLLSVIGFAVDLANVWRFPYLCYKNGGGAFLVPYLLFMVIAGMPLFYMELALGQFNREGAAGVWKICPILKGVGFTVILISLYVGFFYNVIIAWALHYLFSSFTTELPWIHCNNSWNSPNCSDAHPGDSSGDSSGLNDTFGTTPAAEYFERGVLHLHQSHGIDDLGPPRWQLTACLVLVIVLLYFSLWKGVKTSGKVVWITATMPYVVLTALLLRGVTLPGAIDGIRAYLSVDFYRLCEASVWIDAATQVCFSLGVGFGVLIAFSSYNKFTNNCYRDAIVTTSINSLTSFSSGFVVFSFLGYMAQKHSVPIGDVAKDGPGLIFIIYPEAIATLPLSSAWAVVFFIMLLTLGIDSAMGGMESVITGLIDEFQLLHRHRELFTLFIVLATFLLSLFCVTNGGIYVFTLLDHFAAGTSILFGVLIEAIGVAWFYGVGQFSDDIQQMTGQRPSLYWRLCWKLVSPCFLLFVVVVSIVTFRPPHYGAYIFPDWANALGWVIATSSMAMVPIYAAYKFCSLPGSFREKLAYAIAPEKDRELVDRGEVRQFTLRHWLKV

Row | Compound | Ki [1] | Ki [2] | Ki [3]
1 | CN(C)Cc1ccccc1Sc1ccc(CCO)cc1N | > 1000 nM | 194 nM | 50.6 nM
2 | CN(C)Cc1ccccc1Sc1ccc(CCF)cc1N | > 5000 nM | > 5000 nM | 8.5 nM
3 | CNC(=O)c1ccccc1Sc1ccccc1[N+](=O)[O-] | 969 nM | 37.5 nM | 83.4 nM
4 | CNCc1ccccc1Sc1ccc(CO)cc1N | > 1000 nM | 484 nM | 15.1 nM
5 | CN(C)Cc1ccccc1Sc1ccc(CCCF)cc1N | > 5000 nM | 219 nM | 8.55 nM
6 | CN(C)Cc1ccccc1Sc1ccc(CCCO)cc1N | > 5000 nM | 108 nM | 92.3 nM

Molecules with a lower Ki [3], results first:

Row | Ki [1] | Ki [2] | Ki [3] | Compound
7 | > 2000 nM | 370 nM | 0.49 nM | CCc1ccc(Sc2ccccc2CN(C)C)c(N)c1
8 | > 1000 nM | 445 nM | 2.04 nM | CCc1ccc(Sc2ccccc2CNC)c(N)c1
9 | 279 nM | 4.95 nM | 1.59 nM | CN(C)Cc1ccccc1Sc1ccccc1N
10 | 962 nM | 269 nM | 1.12 nM | C=Cc1ccc(Sc2ccccc2CN(C)C)c(N)c1
11 | > 1000 nM | 303 nM | 0.57 nM | CN(C)Cc1ccccc1Sc1ccc(CO)cc1N
12 | 698 nM | 191 nM | 1.94 nM | CNC(=O)c1ccccc1Sc1ccc(C)cc1[N+](=O)[O-]
13 | 532 nM | 61 nM | 0.25 nM | Cc1ccc(Sc2ccccc2CN(C)C)c(N)c1
14 | – | – | 0.013 nM | CN(C)Cc1ccccc1Sc1ccc(I)cc1N
